An excerpt weighted towards active compounds, which were near 2.4% of everything screened.
Scp1 inh: Scp-1 (human) phosphatase inhibition; inhibition, % at 20 µM; 340,000 tested, 0.88% active; Recombinant Scp1, phosphopeptide, malachite green phosphate absorbance; Q9GZU7; AID 493091;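 active = inhibition above about 50% at 20 µM, limit read from the data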
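Test system – truncated SCP-1 phosphatase (76-261aa) · Reagent – Phosphorylated 17-residue peptide substrate · Incubation – 45 min room-temperature reaction, 5 min colour, 30 min stabiliser · Detection – colorimetric phosphate reagent with accelerator and stabiliser, absorbance at 630 nm · Measure – % inhibition at 20 µM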
LMPTP block: blocks human LMPTP phosphatase; P24666; 360,000 tested, 0.22% active; recombinant LMPTP-A, OMFP fluorogenic substrate, fluorescence intensity; inhibition, % at 20 µM; AID 651560;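 active = compounds that cut the enzyme signal by at least half of the control window in the single-dose screen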
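Assay system: LMPTP-A, protein tyrosine phosphatase of low molecular weight / Medium: pH 6.0 Bis-Tris buffer with DTT and Triton X-100 / Schedule: 50 min enzyme reaction at room temperature, protected from light / Measured by: endpoint fluorescence intensity from OMFP dephosphorylation / Read-out basis: % inhibition relative to no-enzyme and uninhibited control wells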
STEP block: STEP (human) phosphatase inhibition. recombinant STEP, OMFP fluorogenic substrate, fluorescence. inhibition, % at 20 µM. 360,000 tested, 0.25% active. AID 588621;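 active = inhibition at 20 µM, scaled per plate between control wells, above about 37%, limit read from the data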
Target sequence (P54829 whole entry, looked up): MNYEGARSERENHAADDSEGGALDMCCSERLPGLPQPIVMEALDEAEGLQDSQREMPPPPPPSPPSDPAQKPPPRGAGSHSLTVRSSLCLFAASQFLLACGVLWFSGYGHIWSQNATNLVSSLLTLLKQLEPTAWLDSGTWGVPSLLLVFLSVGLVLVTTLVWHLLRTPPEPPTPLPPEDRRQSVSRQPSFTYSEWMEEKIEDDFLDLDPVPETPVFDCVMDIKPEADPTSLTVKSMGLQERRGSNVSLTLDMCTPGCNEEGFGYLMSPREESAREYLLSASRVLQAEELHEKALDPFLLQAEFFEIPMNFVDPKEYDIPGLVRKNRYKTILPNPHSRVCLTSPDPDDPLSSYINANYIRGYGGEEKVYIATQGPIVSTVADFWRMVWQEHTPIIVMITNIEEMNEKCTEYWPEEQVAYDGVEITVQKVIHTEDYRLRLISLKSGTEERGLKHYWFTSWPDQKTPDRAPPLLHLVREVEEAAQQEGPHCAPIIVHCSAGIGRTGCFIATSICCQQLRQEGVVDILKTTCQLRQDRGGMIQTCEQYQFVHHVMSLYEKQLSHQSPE
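medium = Bis-Tris buffer pH 6.0, 2.5 mM DTT, 0.005% Tween 20 | test system = STEP (striatal-enriched tyrosine phosphatase) enzyme, cell-free | measure = normalized % inhibition | compound dosing = 20 µM, 1% DMSO | also added = 25 µM OMFP | schedule = reaction 20 min, ambient temperature | measured by = fluorescence read at 480 nm ex / 540 nm em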
DNMT1 block: blocks human DNA methyltransferase DNMT1. AID 588458. DNMT1 molecular beacon, Hinp1I cleavage, fluorescence. inhibition (reported as % activation of signal), % at 10 µM. P26358. 360,000 tested, 0.83% active; in the data active = inhibition above about 50%
SUMO1 PPI mod: SUMO1-SIM interaction modulation; SUMO1 binding to a labelled peptide, TR-FRET, 1 h; P63165; 360,000 tested, 0.33% active; inhibition, % at 20 µM; AID 602429; in the data active = inhibition above about 37%
Target sequence (P63165 whole entry, looked up): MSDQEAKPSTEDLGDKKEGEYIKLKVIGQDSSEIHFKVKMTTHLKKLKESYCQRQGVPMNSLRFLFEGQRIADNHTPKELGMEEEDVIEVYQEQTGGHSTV
NadD inh: NadD (S. aureus) enzyme inhibition | purified NadD enzyme, colorimetric absorbance read-out | inhibition, % at 20 µM | 360,000 tested, 0.78% active; in the data active = inhibition above about 26%
DNMT1 inh conf: confirmation of human DNMT1 inhibitors; AID 602385; shares compounds with DNMT1 block; DNMT1 molecular beacon HinP1I cleavage, fluorescence; inhibition, % at 10 µM; 2,300 tested, 8% active;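 active = average inhibition of at least 30% in the single-concentration confirmation test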
DNMT1 interf: counter-screen for DNMT1 inhibitors: spectral interference; AID 602387; DNMT1 molecular beacon spectral interference counterscreen, fluorescence 485/520; shares compounds with DNMT1 block; 2,300 tested, 1% active; activation (fluorescence interference), % at 10 µM;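 active = activation of at least 30% at 10 µM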;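 note: DNMT1 catalytic domain with a HinP1I cleavage step and a FAM/dabcyl DNA beacon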
A number is an active result; . = inactive; / = no result given.

SMILES	Scp1 inh	LMPTP block	STEP block	DNMT1 block	SUMO1 PPI mod	NadD inh	DNMT1 inh conf	DNMT1 interf
COc1ccc(S(=O)(=O)N2CCCOC2CNC(=O)C(=O)NCc2ccco2)cc1C (stereo unspecified)	.	.	.	71	.	.	.	.
O=[N+]([O-])c1ccc(/C=N/NC(=S)Nc2ccc(Cl)cc2Cl)s1	.	.	.	59.8	.	.	.	.
Cc1noc(C)c1CSc1nnc(-c2ccccc2)o1	.	.	.	.	.	.	/	/
O=C(O)c1cc(-c2ccco2)nn1-c1ccc(Cl)cc1	66.8	.	.	96.4	.	.	.	.
Cc1nn(-c2cccc(Cl)c2)c2nc(-c3ccco3)cc(C(=O)O)c12	.	.	.	71.5	39.9	.	.	.
NC(=O)CC(NC(=O)Cc1cccc2ccccc12)c1ccc(NCC2CC2)c([N+](=O)[O-])c1 (stereo unspecified)	.	.	.	.	.	.	/	/
Cc1cc(C)n(CCNC(=O)C2CCC(=O)N(Cc3ccc(Cl)cc3)C2)n1 (stereo unspecified)	.	.	.	.	.	.	/	/
COc1ccc(C(=O)NC(=S)Nc2nnn(C)n2)cc1	.	.	.	86.1	.	.	.	.
c1ccc(-c2nc(-c3ccco3)n3ccccc23)cc1	.	.	.	57	.	.	.	.
CCNC(=O)c1c(NC(=O)c2cc(-c3cc(C)ccc3O)n[nH]2)sc2c1CCCC2	.	.	.	76.0	.	.	.	.
CN1CCN(c2ccc(CNC(=O)c3ccc(-c4ccnn4C)c4ccoc34)cc2)CC1	/	.	.	75.4	.	.	.	.
COc1ccc(CC(=O)NNC(=O)CSc2nnc(Cc3ccc(OC)cc3)n2-c2ccccc2)cc1	.	.	.	.	.	.	/	/
O=C(Nc1ccc2c(c1)nc1n2CCN(C2CCCCC2)C1)c1ccco1	.	.	.	.	.	.	/	/
O=C(CN(Cc1ccco1)C(=O)CNS(=O)(=O)c1ccc(Cl)cc1)NCc1ccc(F)cc1	.	.	.	.	.	.	/	/
Cc1ccccc1C(=O)Nc1ccc2c(C#N)c3nc4ccccc4nc3n2c1	94	.	.	66	.	.	.	.
CCC(NC(=O)c1cccc(Cn2nc(C)c([N+](=O)[O-])c2C)c1)c1ccc(C(C)C)cc1 (stereo unspecified)	.	.	.	54.8	.	.	.	.
COc1cc(C(=O)NCc2nnc(SCC(=O)N3CCCC3)o2)cc(OC)c1OC	.	.	.	.	.	.	/	/
N#Cc1c2ccc(OCC(=O)NCc3ccco3)cc2n2ccccc12	.	.	.	61.9	.	.	.	.
CC1(NC(=O)CCc2nc3sc4c(c3c(=O)[nH]2)CCCC4)CCS(=O)(=O)C1 (stereo unspecified)	/	.	.	54	.	.	.	.
O=C(COC(=O)CNS(=O)(=O)c1ccc(F)c(F)c1F)NC1CC1	.	.	.	.	.	.	/	/
Cc1cc(=O)[nH]c(SCC(=O)Nc2ccc(C(=O)O)cc2)n1	.	.	.	.	.	.	/	/
O=C(c1ccc([N+](=O)[O-])s1)N1CCCc2ccccc21	.	.	.	.	.	.	/	/
O=C(N/N=C/c1cc(Br)c(Br)o1)C(O)c1ccccc1 (stereo unspecified)	.	.	.	77	.	.	.	.
Cc1cc(=O)[nH]c(SCC(=O)NCc2ccco2)n1	67.0	.	.	56.5	.	.	.	.
Oc1ccc(N=Cc2ccc(-c3cccs3)s2)cc1	.	.	.	76.8	68.1	.	.	.
SMILES	Scp1 inh	LMPTP block	STEP block	DNMT1 block	SUMO1 PPI mod	NadD inh	DNMT1 inh conf	DNMT1 interf
O=C(CN1C(=O)/C(=C/c2ccc(Cl)cc2)SC1=S)NC1C=CS(=O)(=O)C1 (stereo unspecified)	.	.	.	65.5	.	.	.	.
CCn1c(SCc2nc3scc(-c4ccccc4)c3c(=O)[nH]2)nnc1-c1cccs1	.	.	.	.	.	.	/	/
Cc1c(C(=O)OC2CCCC2)[nH]c2c1C(=O)CC(c1ccco1)C2 (stereo unspecified)	.	.	.	.	.	.	/	/
CCOc1ccc(NC(=S)NC23CC4CC(CC(C4)C2)C3)cc1	.	.	.	.	.	.	/	/
Nc1[nH]c(C(=O)c2ccccc2)c(-c2ccc(Br)cc2)c1C(=O)NCCc1c[nH]c2ccccc12	/	.	/	/	.	.	/	/
COc1cccc2cc(C(=O)C3=C(O)C(=O)N(c4cc(C)on4)C3c3cccs3)oc12 (stereo unspecified)	.	.	.	.	.	.	/	/
O=C(Nc1nc(-c2cccc([N+](=O)[O-])c2)cs1)C(c1ccccc1)c1ccccc1	.	.	.	.	.	.	/	/
O=C(CSc1nnc(SCc2ccccc2)s1)N/N=C/C=C\c1ccco1	82	.	.	88	.	.	.	.
Cc1ccc2cc3cc(C(=O)NCc4ccc5c(c4)OCO5)oc3nc2c1	.	.	.	53.8	.	.	.	.
COc1cccc(CN(CC(=O)NCc2ccco2)C(=O)CNS(=O)(=O)c2ccccc2)c1	.	.	.	57.1	.	.	.	.
O=C1[C@H]2[C@@H](c3ccc(F)cc3)N3C(=O)N(c4ccccc4)C(=O)[C@@]3(Cc3ccc(Cl)cc3)[C@H]2C(=O)N1C1CCCCC1	.	.	.	.	.	.	/	/
COC(=O)CSc1nc(SC)nc2c1sc1nc(-c3ccco3)c3c(c12)CC(C)(C)OC3	.	.	.	.	.	.	/	/
Cc1cccc(NC(=O)c2cccs2)n1	.	.	.	.	.	.	/	/
Cc1ccc(CN2C(=O)N/C(=C\c3ccc(-c4ccc(C(=O)O)cc4C)o3)C2=O)cc1	71	.	.	126	.	.	.	.
CC(C)OCCCNC(=O)CN1C(=O)CSc2ccc(S(=O)(=O)N3CCCCC3)cc21	.	.	.	69	.	.	.	.
Cc1ccc(NC(=O)c2cccc(C(F)(F)F)c2)cc1NC(=O)c1[nH]cnc1C(N)=O	.	.	.	.	.	.	/	/
C[C@@H]1CC[C@]2(C(=O)O)CC[C@]3(C)C(=CCC4[C@@]5(C)CC[C@H](O)[C@@](C)(C(=O)O)C5CC[C@]43C)C2[C@]1(C)O (stereo partly specified)	.	.	.	.	.	.	/	/
CCCc1c(C(=O)N/N=C/C=C/c2ccccc2)nnn1-c1nonc1N	/	.	.	51	.	.	.	.
CC(C)C(=O)NC(c1ccco1)c1ccc2cccnc2c1O (stereo unspecified)	.	.	.	.	.	.	/	/
NC(=O)CC(NC(=O)Cc1cccc2ccccc12)c1ccc(NC2CCCCC2)c([N+](=O)[O-])c1 (stereo unspecified)	.	.	.	64.3	.	.	.	.
COc1ccc(/C=N/Nc2cc(N(C)C)nc(N(C)C)n2)cc1	.	.	.	51	.	.	.	.
O=C(Nc1ccc(N2CCCC2)cc1)c1ccc(Br)o1	.	.	.	81.3	.	43.6	.	.

Compound activity (PubChem BioAssay)
